Experiments:
AKT [1] = experiment: immunoblot of AKT phosphorylation in HEK293T cells; assay type: cell-based, Human; conditions: 0.1 μM, 0-6 h
[2] = tested on: BRD9 interaction with AKT1; experiment: co-immunoprecipitation of BRD9 and AKT1 in MDA-MB-231 cells; assay type: cell-based; conditions: 0.1 μM, 16 hours
How it was run: (§1)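 Cells grown in DMEM with 10% FBS, penicillin/streptomycin, at 37°C and 5% CO2; HEK293T transfected with Lipofectamine/Plus. Cells rinsed in ice-cold PBS and lysed in Triton buffer (40 mM Hepes pH 7.4, 150 mM NaCl, 1% Triton X-100) or EBC buffer (50 mM Tris pH 7.5, 0.5% NP-40) with protease/phosphatase inhibitors. 1000–3000 μg lysate incubated with agarose-conjugated antibody 3–4 h at 4°C; beads washed five times in NETN; SDS-PAGE immunoblot.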

SMARCA2/4 = experiment: immunoblot of SMARCA2/4 depletion; assay type: cell-based; conditions: 0.1 μM, 16 hours, MDA-MB-231
How it was run: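 Cells grown at 37°C, 5% CO2 with 10% FBS: MDA-MB-231 and MCF-7 in DMEM, BT-549 and T-47D in RPMI 1640. After washing in ice-cold PBS, cells were lysed in Triton (pH 7.4) or EBC (pH 7.5) buffer with protease and phosphatase inhibitors. Equal protein was resolved by SDS-PAGE, transferred to PVDF and probed with primary antibodies at 1:1000–1:10,000 in TBST/5% milk.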

H3K27me3 = experiment: immunoblot of H3K27me3; assay type: cell-based
MDA-MB-231 cells [3] = experiment: RT-qPCR of select common genes in MDA-MB-231 cells; assay type: cell-based; conditions: n = 3 biological replicates
AKT1 PH and KD domains = experiment: interaction of AKT1 PH and KD domains in HEK293T cells; assay type: cell-based, Human; conditions: 5 μM I-BRD9, 16 h
BRD9-BD = experiment: in vitro biotin-peptide pull-down with GST-BRD9-BD; assay type: binding; conditions: immunoblot; for relative affinity of BRD9-BD for R391me2s vs H4R3me2s: biotin-labeled peptides, pull-down with GST-BRD9-BD
AKT [4] = experiment: immunoblot of AKT activation; assay type: cell-based; conditions: 5 μM I-BRD9, MDA-MB-231, indicated times
How it was run: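 MDA-MB-231 cells kept in DMEM with 10% FBS, penicillin/streptomycin, 37°C, 5% CO2. After treatment, cells washed with ice-cold PBS and lysed in Triton or EBC buffer containing protease/phosphatase inhibitors. Protein quantified by Bio-Rad assay; equal lysate amounts run on SDS-PAGE and transferred to PVDF. Blots probed with pT308-AKT, pS473-AKT, pan-AKT, pGSK-3β and GSK-3β antibodies diluted 1:1000–1:10,000 in TBST/5% milk.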

MDA-MB-231 cells [5] = experiment: RNA-seq of treated MDA-MB-231 cells; assay type: cell-based, human; conditions: for shared down-regulated genes (I-BRD9 and ipatasertib) / shared up-regulated genes (I-BRD9 and ipatasertib): 5 μM I-BRD9 or 1 μM ipatasertib, Q value < 0.05; for hallmark gene sets significantly enriched among the 186 shared genes: MSigDB, genes shared by I-BRD9 and ipatasertib; for common down-regulated genes significantly marked by H3K27me3: of 116 genes common to I-BRD9 and ipatasertib, epidecodeR
[6] = tested on: BRD9 and AKT1 interaction; experiment: co-immunoprecipitation of Myc-BRD9 and HA-AKT1 in HEK293T cells; assay type: cell-based, Human; conditions: 5 μM, 24 hours
EZH2 = experiment: AKT-mediated phosphorylation of EZH2, phospho-AKT substrate antibody; assay type: cell-based, Human; conditions: 5 μM I-BRD9, 16 h, HEK293T transfected with HA-EZH2
How it was run: as §1

BRD9-3Mut = experiment: biotin-peptide pull-down with Myc-BRD9-3Mut; assay type: binding; conditions: Myc-BRD9-3Mut from HEK293T WCL; immunoblot
Tudor domain of SND1 = experiment: biotin-peptide pull-down with GST-SND1-Tudor; assay type: binding; conditions: compared to BRD9-BD, immunoblot
Tudor domain of SMN = experiment: biotin-peptide pull-down with GST-SMN-Tudor; assay type: binding; conditions: compared to BRD9-BD, immunoblot

Cc1ncsc1-c1ccc([C@H](C)NC(=O)[C@@H]2C[C@@H](O)CN2C(=O)[C@@H](NC(=O)CN2CCN(c3cc(-c4ccccc4O)nnc3N)CC2)C(C)(C)C)cc1 [AU-15330]
AKT phosphorylation, AU-15330 (AKT [1]): minor effects
effect on BRD9 interaction with AKT1 [2]: minimal effects on BRD9 interaction with AKT1
depletion of SMARCA2/4 (SMARCA2/4): depletion of SMARCA2/4
H3K27me3, AU-15330 (H3K27me3; 0.1 μM, 0-6 h, HEK293T): minor effects

Nc1cc(C(F)(F)F)c(-c2cc(N3CCOCC3)nc(N3CCOCC3)n2)cn1 [BKM120]
H3K27me3 level, BKM120 (H3K27me3; 0, 1, 5 μM, 16 h, MDA-MB-231): elevated

CC[C@H](C)n1cc(C)c2c(C(=O)NCc3c(C)cc(C)[nH]c3=O)cc(-c3ccc(N4CCNCC4)nc3)cc21 [GSK126]
transcription of common genes of BRD9 and AKT (MDA-MB-231 cells [3]; 5 μM GSK126, 48 hours): increased the transcription of common genes of BRD9 and AKT
effect on H3K27me3 elevation caused by loss of BRD9 (H3K27me3; 5 μM GSK126, 16 h, MDA-MB-231, sgBRD9): completely blocked
effect on I-BRD9-enhanced H3K27me3 (H3K27me3; GSK126 with I-BRD9, 16 h, MDA-MB-231 (fig. S6D)): suppressed

CCn1cc(-c2cccc(C(F)(F)F)c2)c2sc(C(=N)NC3CCS(=O)(=O)CC3)cc2c1=O [I-BRD9]
interaction between PH and KD domains, I-BRD9 (AKT1 PH and KD domains): enhance the interaction between the PH and KD domains
effect on AKT1-R391me2s peptide binding of BRD9-BD in vitro (BRD9-BD; 5 μM I-BRD9, pull-down): blocked the AKT1-R391me2s peptide binding of BRD9-BD in vitro
mRNA of shared genes in hallmark pathways, I-BRD9 (MDA-MB-231 cells [3]; 5 μM I-BRD9, 16 hours): transcriptionally repressed
AKT activation, I-BRD9 (AKT [4]): diminished AKT activation in a time-dependent manner
H3K27me3, I-BRD9 combined with AKT1 depletion (H3K27me3; 5 μM I-BRD9, 16 h, AKT1-depleted MDA-MB-231): did not further induce H3K27me3
H3K27me3 induction by I-BRD9 upon overexpression of myr-AKT1 (H3K27me3; 5 μM I-BRD9, 16 h, MDA-MB-231 stably expressing Myr-AKT1 (fig. S6J)): largely suppressed H3K27me3 induction
H3K27me3 signal, I-BRD9 (H3K27me3; MDA-MB-231 (Fig. 5D) and MDA-MB-436 (0, 1, 5 μM, fig. S6C), 16 h): markedly enhanced H3K27me3 signal
shared down-regulated genes (I-BRD9 and ipatasertib) (MDA-MB-231 cells [5]; 16 hours): 116 genes
shared up-regulated genes (I-BRD9 and ipatasertib) (MDA-MB-231 cells [5]; 16 hours): 70 genes
hallmark gene sets significantly enriched among the 186 shared genes (MDA-MB-231 cells [5]): Nine
common down-regulated genes significantly marked by H3K27me3 (MDA-MB-231 cells [5]): Seventy-five
effect on BRD9 and AKT1 interaction in cells [6]: markedly impaired BRD9 and AKT1 interaction in cells
AKT-mediated phosphorylation of EZH2 (EZH2): largely blocked AKT-mediated phosphorylation of EZH2

O=c1cc(N2CCOCC2)oc2c(-c3ccccc3)cccc12 [LY294002]
H3K27me3 level, LY294002 (H3K27me3; 0, 10, 20 μM, 16 h, MDA-MB-231): elevated

CC(C)NC[C@@H](C(=O)N1CCN(c2ncnc3c2[C@H](C)C[C@H]3O)CC1)c1ccc(Cl)cc1 [ipatasertib]
mRNA of shared genes in hallmark pathways, ipatasertib (MDA-MB-231 cells [3]; 1 μM ipatasertib, 16 hours): transcriptionally repressed
H3K27me3 level, ipatasertib (H3K27me3; 0, 1, 5 μM, 16 h, MDA-MB-231): elevated
share of AKT-down-regulated genes that are common with I-BRD9 (MDA-MB-231 cells [5]; 1 μM ipatasertib, 16 hours): 59%
share of AKT-up-regulated genes that are common with I-BRD9 (MDA-MB-231 cells [5]; 1 μM ipatasertib, 16 hours): 32%
shared down-regulated genes (I-BRD9 and ipatasertib) (MDA-MB-231 cells [5]; 16 hours): 116 genes
shared up-regulated genes (I-BRD9 and ipatasertib) (MDA-MB-231 cells [5]; 16 hours): 70 genes
hallmark gene sets significantly enriched among the 186 shared genes (MDA-MB-231 cells [5]): Nine
common down-regulated genes significantly marked by H3K27me3 (MDA-MB-231 cells [5]): Seventy-five

Biotin-Ahx-GLLKKDPKQ(Rme2s)LGGGSEDA [R391me2s]
relative affinity of BRD9-BD for R391me2s vs H4R3me2s (BRD9-BD): greater affinity for R391me2s than H4R3me2s
binding of BRD9-3Mut to AKT1-R391me2s peptide (BRD9-3Mut): incapable of binding
binding of Tudor domain of SND1 to R391me2s (Tudor domain of SND1): much weaker or no binding
binding of Tudor domain of SMN to R391me2s (Tudor domain of SMN): much weaker or no binding

H4R3me2s: Biotin-H4R3me2s peptide, ANASPEC AS-65424
relative affinity of BRD9-BD for R391me2s vs H4R3me2s (BRD9-BD): greater affinity for R391me2s than H4R3me2s

Source: article PMC12024519 (Science Advances, 2025)
